{
  "source": "paper PMC7238799",
  "about": "(Pulmonary Circulation, 2020)",
  "tested_on": "healthy subjects",
  "assay": "Multiple ascending dose",
  "format": "in vivo, human",
  "outline": "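Subjects on test compound or placebo were domiciled up to 31 days (QD Cohorts 1–2) or 34 days (BID Cohort 3), with a 48-h drug-free follow-up. Monitoring at multiple time points covered adverse events, vital signs, 12-lead ECG with intensive ECG monitoring in all cohorts, and safety labs (serum chemistry, hematology, urinalysis). Data were summarized descriptively by treatment group.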",
  "key": {"[1]": {"conditions": "Cohort 3, BID, all dose levels, n = 20"}, "[2]": {"conditions": "Cohorts 1 and 2, QD, all dose levels, n = 20"}},
  "data": [
    {"smiles": "O=C(O)COC[C@H]1CC[C@H](COC(=O)N(c2ccccc2)c2ccc(Cl)cc2)CC1", "note": "[ralinepag]", "values": [
      {"measurement": "Dermatitis contact, subjects (%)", "setting": "[1]", "result": "2 (10%)"},
      {"measurement": "Diarrhea, subjects (%)", "setting": "[1]", "result": "7 (35%)"},
      {"measurement": "Dizziness, subjects (%)", "setting": "[1]", "result": "9 (45%)"},
      {"measurement": "Dry mouth, subjects (%)", "setting": "[1]", "result": "2 (10%)"},
      {"measurement": "Eructation, subjects (%)", "setting": "[1]", "result": 0},
      {"measurement": "Fatigue, subjects (%)", "setting": "[1]", "result": "3 (15%)"},
      {"measurement": "Feeling hot, subjects (%)", "setting": "[1]", "result": "2 (10%)"},
      {"measurement": "Flatulence, subjects (%)", "setting": "[1]", "result": 0},
      {"measurement": "Flushing, subjects (%)", "setting": "[1]", "result": "3 (15%)"},
      {"measurement": "Headache, subjects (%)", "setting": "[1]", "result": "17 (85%)"},
      {"measurement": "Hordeolum, subjects (%)", "setting": "[1]", "result": 0},
      {"measurement": "Muscle tightness, subjects (%)", "setting": "[1]", "result": "2 (10%)"},
      {"measurement": "Muscular weakness, subjects (%)", "setting": "[1]", "result": "2 (10%)"},
      {"measurement": "Myalgia, subjects (%)", "setting": "[1]", "result": "9 (45%)"},
      {"measurement": "Nausea, subjects (%)", "setting": "[1]", "result": "9 (45%)"},
      {"measurement": "Non-cardiac chest pain, subjects (%)", "setting": "[1]", "result": 0},
      {"measurement": "Number of AEs reported", "setting": "[1]", "result": 196},
      {"measurement": "Ocular hyperemia, subjects (%)", "setting": "[1]", "result": "3 (15%)"},
      {"measurement": "Oropharyngeal pain, subjects (%)", "setting": "[1]", "result": "1 (5%)"},
      {"measurement": "Pain in extremity, subjects (%)", "setting": "[1]", "result": 0},
      {"measurement": "Pain in jaw, subjects (%)", "setting": "[1]", "result": "13 (65%)"},
      {"measurement": "Palpitations, subjects (%)", "setting": "[1]", "result": "5 (25%)"},
      {"measurement": "Paraesthesia, subjects (%)", "setting": "[1]", "result": "4 (20%)"},
      {"measurement": "Pruritus, subjects (%)", "setting": "[1]", "result": "2 (10%)"},
      {"measurement": "Restless leg syndrome, subjects (%)", "setting": "[1]", "result": "2 (10%)"},
      {"measurement": "Somnolence, subjects (%)", "setting": "[1]", "result": "2 (10%)"},
      {"measurement": "Total (%) subjects with at least one AE", "setting": "[1]", "result": "19 (95.0%)"},
      {"measurement": "Total (%) subjects with at least one SAE", "setting": "[1]", "result": "0 (0%)"},
      {"measurement": "Tremor, subjects (%)", "setting": "[1]", "result": "1 (5.0%)"},
      {"measurement": "Vomiting, subjects (%)", "setting": "[1]", "result": "3 (15%)"},
      {"measurement": "Abdominal distention, subjects (%)", "setting": "[2]", "result": "2 (10%)"},
      {"measurement": "Abdominal pain, subjects (%)", "setting": "[2]", "result": "6 (30%)"},
      {"measurement": "Acne, subjects (%)", "setting": "[2]", "result": 0},
      {"measurement": "Application site dermatitis, subjects (%)", "setting": "[2]", "result": "6 (30%)"},
      {"measurement": "Arthralgia, subjects (%)", "setting": "[2]", "result": 0},
      {"measurement": "Asthenia, subjects (%)", "setting": "[2]", "result": "2 (10%)"},
      {"measurement": "Back pain, subjects (%)", "setting": "[2]", "result": "1 (5%)"},
      {"measurement": "Chapped lips, subjects (%)", "setting": "[2]", "result": 0},
      {"measurement": "Chest pain, subjects (%)", "setting": "[2]", "result": "1 (5%)"},
      {"measurement": "Chromaturia, subjects (%)", "setting": "[2]", "result": 0},
      {"measurement": "Constipation, subjects (%)", "setting": "[2]", "result": "6 (30%)"},
      {"measurement": "Decreased appetite, subjects (%)", "setting": "[2]", "result": "4 (20%)"},
      {"measurement": "Dermatitis contact, subjects (%)", "setting": "[2]", "result": 0},
      {"measurement": "Diarrhea, subjects (%)", "setting": "[2]", "result": "5 (25%)"},
      {"measurement": "Dizziness, subjects (%)", "setting": "[2]", "result": "5 (25%)"},
      {"measurement": "Dry mouth, subjects (%)", "setting": "[2]", "result": 0},
      {"measurement": "Eructation, subjects (%)", "setting": "[2]", "result": "3 (15%)"},
      {"measurement": "Fatigue, subjects (%)", "setting": "[2]", "result": "2 (10%)"},
      {"measurement": "Feeling hot, subjects (%)", "setting": "[2]", "result": "2 (10%)"},
      {"measurement": "Flatulence, subjects (%)", "setting": "[2]", "result": "2 (10%)"},
      {"measurement": "Flushing, subjects (%)", "setting": "[2]", "result": "7(35%)"},
      {"measurement": "Headache, subjects (%)", "setting": "[2]", "result": "19 (95%)"},
      {"measurement": "Hordeolum, subjects (%)", "setting": "[2]", "result": "3 (15%)"},
      {"measurement": "Muscle tightness, subjects (%)", "setting": "[2]", "result": 0},
      {"measurement": "Muscular weakness, subjects (%)", "setting": "[2]", "result": "1 (5%)"},
      {"measurement": "Myalgia, subjects (%)", "setting": "[2]", "result": "6 (30%)"},
      {"measurement": "Nausea, subjects (%)", "setting": "[2]", "result": "17 (85%)"},
      {"measurement": "Non-cardiac chest pain, subjects (%)", "setting": "[2]", "result": "2 (10%)"},
      {"measurement": "Number of AEs reported", "setting": "[2]", "result": 230},
      {"measurement": "Ocular hyperemia, subjects (%)", "setting": "[2]", "result": 0},
      {"measurement": "Oropharyngeal pain, subjects (%)", "setting": "[2]", "result": "2(10%)"},
      {"measurement": "Pain in extremity, subjects (%)", "setting": "[2]", "result": "3 (15%)"},
      {"measurement": "Pain in jaw, subjects (%)", "setting": "[2]", "result": "13 (65%)"},
      {"measurement": "Palpitations, subjects (%)", "setting": "[2]", "result": "4 (20%)"},
      {"measurement": "Paraesthesia, subjects (%)", "setting": "[2]", "result": "1 (5%)"},
      {"measurement": "Pruritus, subjects (%)", "setting": "[2]", "result": "1 (5.0%)"},
      {"measurement": "Restless leg syndrome, subjects (%)", "setting": "[2]", "result": "1 (5%)"},
      {"measurement": "Somnolence, subjects (%)", "setting": "[2]", "result": "3 (15%)"},
      {"measurement": "Total (%) subjects with at least one AE", "setting": "[2]", "result": "20 (100%)"},
      {"measurement": "Total (%) subjects with at least one SAE", "setting": "[2]", "result": "1 (5.0%)"},
      {"measurement": "Tremor, subjects (%)", "setting": "[2]", "result": "2 (10%)"},
      {"measurement": "Vomiting, subjects (%)", "setting": "[2]", "result": "12 (60%)"},
      {"measurement": "Subjects withdrawn from the study due to AEs", "setting": "Cohorts 1 and 2, receiving ralinepag", "result": "three"},
      {"measurement": "Tolerability versus dose", "setting": "QD (up to 400 µg) or BID (up to 70 µg) dosing", "result": "tolerability decreasing with increasing dose"},
      {"measurement": "QT prolongation (12-lead Holter ECG, high-precision QT analysis)", "setting": "QD and BID dose ranges evaluated", "result": "not likely to be associated with QT prolongation"},
      {"measurement": "Serious adverse event", "setting": "one subject, 50 µg QD, Cohort 2, possibly related to study medication", "result": "SAE of atrial fibrillation considered moderate in intensity"}
    ]}
  ]
}
